ChEMBL document CHEMBL4715835, “Lipidic synthetic alkaloids as SK3 channel modulators. Synthesis and biological evaluation of 2-substituted tetrahydropyridine derivatives with potential anti-metastatic activity” (Eur J Med Chem, 2020)
Active and inactive are the calls of the source. No cut-off for these calls is given here.

How the values were obtained:
MDA-MB-435 [1] = assay: Toxicity in human MDA-MB-435 cells assessed as mortality at 1 uM measured after 24 hrs by MTT assay relative to control; format: cell-based; conditions: mda-mb-435, 24 h
Outline: (§1)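 MTT viability assay: about 4 × 10⁴ MDA-MB-435s cells seeded in triplicate with the molecules (tested series 100 nM, 300 nM, 1 µM, 3 µM, 10 µM) and kept 24 h at 37 °C. Medium was then removed and cells incubated 45 min at 37 °C with tetrazolium salt, which viable cells reduce to formazan. Results given as % mortality.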

MDA-MB-435 [2] = assay: Toxicity in human MDA-MB-435 cells assessed as mortality at 3 uM measured after 24 hrs by MTT assay relative to control; format: cell-based; conditions: mda-mb-435, 24 h; outline: as §1
MDA-MB-435 [3] = assay: Toxicity in human MDA-MB-435 cells assessed as mortality at 10 uM measured after 24 hrs by MTT assay relative to control; format: cell-based; conditions: mda-mb-435, 24 h; outline: as §1
[4] = Toxicity in human Huh-7 cells assessed as reduction in cell number after 48 hrs by Hoechst 33342 staining based assay
Outline: (§2)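 4000 cells per well. Cells exposed 24 h after seeding to 6 concentrations ([…]) for 48 h. They were then fixed in cold 90% ethanol/5% acetic acid for 20 min and nuclei stained with Hoechst 33342. Plates imaged on a high-content reader. IC₅₀ calculated; normal diploid skin fibroblasts served as control cells.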

[5] = Toxicity in human Caco-2 cells assessed as reduction in cell number after 48 hrs by Hoechst 33342 staining based assay; outline: as §2
[6] = Toxicity in human MDA-MB-231 cells assessed as reduction in cell number after 48 hrs by Hoechst 33342 staining based assay; outline: as §2
[7] = Toxicity in human HCT-116 cells assessed as reduction in cell number after 48 hrs by Hoechst 33342 staining based assay; outline: as §2
[8] = Toxicity in human PC-3 cells assessed as reduction in cell number after 48 hrs by Hoechst 33342 staining based assay; outline: as §2
[9] = Toxicity in human NCI-H727 cells assessed as reduction in cell number after 48 hrs by Hoechst 33342 staining based assay; outline: as §2
[10] = Toxicity in human MCF7 cells assessed as reduction in cell number after 48 hrs by Hoechst 33342 staining based assay; outline: as §2
[11] = Toxicity in human skin fibroblasts assessed as reduction in cell number after 48 hrs by Hoechst 33342 staining based assay; format: tissue-based, Fibroblast; outline: as §2
MDA-MB-435 [12] = assay: Antimetastatic activity against human MDA-MB-435 cells assessed as reduction in cell migration at 1 uM after 24 hrs by […] relative to control; format: functional; design: scale not given: the % may be the effect or the level left
MDA-MB-435 [13] = assay: Antimetastatic activity against human MDA-MB-435 cells harboring SK3 shRNA assessed as reduction in cell migration after 24 hrs by […]; format: functional, cell-based
MDA-MB-435 [14] = assay: Antimetastatic activity against human MDA-MB-435 cells harboring shRNA assessed as reduction in cell migration at 3 uM after 24 hrs by […] relative to control; format: functional; design: scale not given: the % may be the effect or the level left
MDA-MB-435 [15] = assay: Antimetastatic activity against human MDA-MB-435 cells harboring shRNA assessed as reduction in cell migration at 0.3 to 3 uM after 24 hrs by […]; format: functional, cell-based; conditions: dose 0.3-3 µM
MDA-MB-435 [16] = assay: Inhibition of SK3/Orai1 in human MDA-MB-435 cells harboring SK3 shRNA assessed as reduction in Ca2+ influx at 1 uM measured after 1 hr by Fura2-AM dye based fluorescence assay; format: cell-based
Outline: (§3)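 Constitutive Ca²⁺ entry in MDA-MB-435s shRD or shSK3 cells, measured 48 h after transfection with 30 nM siOrai1 or siCTL. Cells were treated 1 h with compound and loaded with Fura2-AM for 45 min at 37 °C. They were then resuspended in Ca²⁺-free solution for 20 s before 2 mM CaCl₂ was added. Emission read at 510 nm with 340/380 nm excitation. Steady-state signal normalized to control. Three experiments in triplicate.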

[17] = target: Small conductance calcium-activated potassium channel protein 3 (Homo sapiens) (UniProt Q9UGI6); assay: Inhibition of SK3 in human MDA-MB-435 cells harboring SK3 shRNA assessed as reduction in Ca2+ influx at 1 uM measured after 1 hr by Fura2-AM dye based fluorescence assay; format: cell-based; outline: as §3
MDA-MB-435 [18] = assay: Effect on calcium influx in human MDA-MB-435 cells harboring siRNA and siCTL at 1 uM measured after 1 hr by Fura2-AM dye based fluorescence assay; format: functional, cell-based; outline: as §3
MDA-MB-435 [19] = assay: Effect on calcium influx in human MDA-MB-435 cells harboring siRNA and siOrai1 at 1 uM measured after 1 hr by Fura2-AM dye based fluorescence assay; format: functional, cell-based; outline: as §3
[20] = target: Small conductance calcium-activated potassium channel protein 3 (Homo sapiens) (UniProt Q9UGI6); assay: Inhibition of SK3 (unknown origin) expressed in HEK293 cells assessed as reduction in channel current at 10 uM with 0 mV holding potential by patch clamp electrophysiological method; format: cell-based
Outline: (§4)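 Patch clamp on HEK-293 cells stably expressing SK3 (lentiviral). Compound added acutely; DMSO/methanol was the vehicle, and runs with or without apamin. Ramp from −80 to +80 mV, holding at 0 mV, 500 ms ramps at 4 s intervals. Current analyzed at 0 mV to minimize chloride currents, followed as a time course. Pipette solution adjusted to pH 7.2 with KOH.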

[21] = target: Small conductance calcium-activated potassium channel protein 3 (Homo sapiens) (UniProt Q9UGI6); assay: Inhibition of SK3 (unknown origin) expressed in HEK293 cells assessed as reduction in channel current at 10 uM with 0 mV holding potential measured within 100 secs by patch clamp electrophysiological method relative to control; format: cell-based; conditions: time 100.0 sec; outline: as §4
[22] = target: Small conductance calcium-activated potassium channel protein 3 (Homo sapiens) (UniProt Q9UGI6); assay: Inhibition of SK3 (unknown origin) expressed in HEK293 cells assessed as reduction in channel current at 10 uM with 0 mV holding potential in presence of -apamin by patch clamp electrophysiological method; format: cell-based; outline: as §4

Sequence of Small conductance calcium-activated potassium channel protein 3 (Homo sapiens) (Q9UGI6 whole entry): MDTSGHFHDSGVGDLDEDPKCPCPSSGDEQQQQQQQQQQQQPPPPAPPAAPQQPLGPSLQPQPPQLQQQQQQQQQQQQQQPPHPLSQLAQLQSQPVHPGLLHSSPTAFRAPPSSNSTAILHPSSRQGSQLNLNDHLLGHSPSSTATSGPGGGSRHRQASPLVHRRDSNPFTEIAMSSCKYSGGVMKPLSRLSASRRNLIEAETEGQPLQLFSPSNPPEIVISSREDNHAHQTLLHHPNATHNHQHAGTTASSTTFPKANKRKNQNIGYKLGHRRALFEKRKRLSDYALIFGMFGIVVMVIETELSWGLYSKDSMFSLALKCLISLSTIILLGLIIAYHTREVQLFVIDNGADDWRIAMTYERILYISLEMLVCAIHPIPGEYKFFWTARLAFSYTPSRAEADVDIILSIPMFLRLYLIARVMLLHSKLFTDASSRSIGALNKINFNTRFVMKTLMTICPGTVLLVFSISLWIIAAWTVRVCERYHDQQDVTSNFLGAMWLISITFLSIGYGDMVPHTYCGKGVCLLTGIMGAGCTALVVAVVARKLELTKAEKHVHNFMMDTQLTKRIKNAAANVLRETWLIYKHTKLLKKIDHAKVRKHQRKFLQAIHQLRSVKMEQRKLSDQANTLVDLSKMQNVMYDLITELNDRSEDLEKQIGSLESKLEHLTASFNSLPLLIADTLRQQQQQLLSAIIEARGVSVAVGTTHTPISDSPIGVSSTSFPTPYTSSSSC

Compound: CCCCCCCC/C=C\CCCCCCCC(Cc1ccccn1)OC (stereo unspecified)
- mortality (MDA-MB-435 [1]): 20%
- mortality (MDA-MB-435 [2]): 25%

Compound: CCCCCCCCCCCCCCCCCC(O)Cc1ccccn1 (stereo unspecified)
- mortality (MDA-MB-435 [1]): 0%
- mortality (MDA-MB-435 [3]): 0%

Compound: CCCCCCCC/C=C\CCCCCCCC(O)Cc1ccccn1 (stereo unspecified)
- mortality (MDA-MB-435 [1]): 20%
- mortality (MDA-MB-435 [2]): 25%

Compound: CCCCCCCCCCCCCCCCCCCC(Cc1ccccn1)OC (stereo unspecified)
- mortality (MDA-MB-435 [1]): 20%
- mortality (MDA-MB-435 [2]): 20%

Compound: CCCCCCCCCCCCCCCCC[C@@H](C[C@@H]1C=CCCN1C)OC(C)=O
- mortality (MDA-MB-435 [1]): 0%
- mortality (MDA-MB-435 [3]): 20%
- IC50 at 48 h [4]: > 25 µM
- IC50 at 48 h [5]: 9 µM
- IC50 at 48 h [6]: 22 µM
- IC50 at 48 h [7]: 24 µM
- IC50 at 48 h [8]: 26 µM
- IC50 at 48 h [9]: > 25 µM
- IC50 at 48 h [10]: > 25 µM
- IC50 at 48 h [11]: 24 µM

Compound: CCCCCCCCCCCCCCCCCC(Cc1ccccn1)OC (stereo unspecified)
- mortality (MDA-MB-435 [1]): 0%
- mortality (MDA-MB-435 [3]): 0%

Compound: CCCCCCCCCCCCCCCCCCC[C@H](C[C@@H]1C=CCCN1C)OC(C)=O
- mortality (MDA-MB-435 [1]): 0%
- mortality (MDA-MB-435 [3]): 20%
- IC50 at 48 h [4]: > 25 µM
- IC50 at 48 h [5]: 17 µM
- IC50 at 48 h [6]: > 25 µM
- IC50 at 48 h [7]: > 25 µM
- IC50 at 48 h [8]: > 25 µM
- IC50 at 48 h [9]: > 25 µM
- IC50 at 48 h [10]: > 25 µM
- IC50 at 48 h [11]: > 25 µM

Compound: CCCCCCCC/C=C\CCCCCCC[C@@H](O)C[C@@H]1C=CCCN1C
- mortality (MDA-MB-435 [1]): 30%
- mortality (MDA-MB-435 [2]): 80%
- IC50 at 48 h [4]: 10 µM
- IC50 at 48 h [5]: 8 µM
- IC50 at 48 h [6]: 8 µM
- IC50 at 48 h [7]: 10 µM
- IC50 at 48 h [8]: 7 µM
- IC50 at 48 h [9]: 9 µM
- IC50 at 48 h [10]: 10 µM
- IC50 at 48 h [11]: 9 µM

Compound: CCCCCCCC/C=C\CCCCCCC[C@H](C[C@@H]1C=CCCN1C)OC(C)=O
- mortality (MDA-MB-435 [1]): 0%
- mortality (MDA-MB-435 [3]): 70%
- IC50 at 48 h [4]: 10 µM
- IC50 at 48 h [5]: 9 µM
- IC50 at 48 h [6]: 10 µM
- IC50 at 48 h [7]: 9 µM
- IC50 at 48 h [8]: 8 µM
- IC50 at 48 h [9]: 19 µM
- IC50 at 48 h [10]: 15 µM
- IC50 at 48 h [11]: 13 µM
- Activity (MDA-MB-435 [12]): 40%
- Activity (MDA-MB-435 [13]): Dose-dependent effect
- Activity (MDA-MB-435 [14]): <=40%
- Activity (MDA-MB-435 [15]): inactive
- inhibition (MDA-MB-435 [16]): Active
- inhibition [17]: inactive
- Activity (MDA-MB-435 [18]): inactive
- Activity (MDA-MB-435 [19]): inactive
- inhibition [20]: 70%
- inhibition [21]: 50%
- inhibition [22]: Active
